Converted amounts (≈) assume the structure as drawn.
Key:
Citrobacter freundii = assay: In vitro antibacterial activity against Citrobacter freundii BS 16; type: functional
Procedure, shortened: (§1)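 Serial 2-fold dilutions in the NCCLS broth microdilution method for aerobic nonfastidious organisms, with an 18-h incubation. The value is reported as the minimum inhibitory concentration (MIC).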

Enterobacter cloacae [1] = assay: In vitro antibacterial activity against Enterobacter cloacae 5699; type: functional; procedure, shortened: as §1
Escherichia coli [2] = assay: In vitro antibacterial activity against Escherichia coli 257; type: functional; procedure, shortened: as §1
Klebsiella pneumoniae = assay: In vitro antibacterial activity against Klebsiella pneumoniae A; type: functional; procedure, shortened: as §1
Pseudomonas aeruginosa [3] = assay: In vitro antibacterial activity against Pseudomonas aeruginosa 5712; type: functional; procedure, shortened: as §1
Staphylococcus aureus [4] = assay: In vitro antibacterial activity against Staphylococcus aureus 95(MR); type: functional
Procedure, shortened: (§2)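 Staphylococci were tested by the standard agar dilution procedure using serial 2-fold dilutions of agent. The value is reported as the MIC.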

Staphylococcus aureus [5] = assay: In vitro antibacterial activity against Staphylococcus aureus Smith(MS); type: functional; procedure, shortened: as §2
Serratia marcescens [6] = assay: In vitro antibacterial activity against Serratia marcescens SM; type: functional; procedure, shortened: as §1
Streptococcus pneumoniae [7] = assay: In vitro antibacterial activity against Streptococcus pneumoniae 6301; type: functional
Procedure, shortened: (§3)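 Broth macrodilution with serial 2-fold dilutions in cation-supplemented Mueller-Hinton broth containing 10% goat serum. The value is reported as the MIC.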

Streptococcus pyogenes [8] = assay: In vitro antibacterial activity against Streptococcus pyogenes 4; type: functional; procedure, shortened: as §3
Enterobacter cloacae [9] = assay: In vitro antibacterial activity against Enterobacter cloacae P99; type: functional; procedure, shortened: as §1
Escherichia coli [10] = assay: In vivo activity in murine against Escherichia coli 257 infection after sc administration.; type: functional; settings: Escherichia coli, sc; read-out: ED50
Procedure, shortened: (§4)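 Mouse protection test in CD1 Swiss albino mice (18–20 g). Mice were infected intraperitoneally with 0.5 mL of a diluted bacterial suspension, then treated within 5 min with one 1.0 mL subcutaneous dose at the dorsal base of the neck. Doses ranged from 0.05 to 250 mg/kg, with six mice per group. ED50 was calculated by the Reed–Muench method.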

Escherichia coli [11] = assay: Antibacterial activity against Escherichia coli DC-O; type: functional; procedure, shortened: as §1
Escherichia coli [12] = assay: Concentration required for 90% inhibition against 60 kDa penicillin-binding protein 3 binding using [14C]-Pen G as the radioligand.
Procedure, shortened: (§5)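 Solubilized membranes from sonicated E. coli DC-0 were used. PBP binding was measured as inhibition of [14C]penicillin G binding to each PBP.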

[13] = molecular target: T1, Peptidoglycan D,D-transpeptidase MrdA (Escherichia coli K-12) (UniProt P0AD65); assay: Concentration required for 90% inhibition against 66 kDa penicillin-binding protein 2 binding using [14C]-Pen G as the radioligand.; procedure, shortened: as §5
T1 sequence (whole entry): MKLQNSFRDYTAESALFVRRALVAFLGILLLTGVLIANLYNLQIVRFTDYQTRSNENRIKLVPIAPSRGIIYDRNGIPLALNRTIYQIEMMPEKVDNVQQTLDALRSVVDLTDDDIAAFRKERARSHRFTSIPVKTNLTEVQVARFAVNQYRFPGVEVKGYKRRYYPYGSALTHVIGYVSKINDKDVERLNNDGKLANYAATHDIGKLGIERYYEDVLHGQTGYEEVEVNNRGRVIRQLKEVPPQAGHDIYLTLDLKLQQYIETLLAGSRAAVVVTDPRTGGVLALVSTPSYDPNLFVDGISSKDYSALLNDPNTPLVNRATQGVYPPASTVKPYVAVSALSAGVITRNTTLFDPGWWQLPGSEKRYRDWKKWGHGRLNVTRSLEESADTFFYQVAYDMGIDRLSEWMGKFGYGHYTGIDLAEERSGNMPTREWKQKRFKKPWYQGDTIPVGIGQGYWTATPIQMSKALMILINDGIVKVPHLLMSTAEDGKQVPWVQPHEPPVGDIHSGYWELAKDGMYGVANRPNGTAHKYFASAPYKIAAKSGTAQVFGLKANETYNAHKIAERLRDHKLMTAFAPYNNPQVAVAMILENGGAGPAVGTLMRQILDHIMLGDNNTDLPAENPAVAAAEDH

[14] = molecular target: T2, Penicillin-binding protein 1A (Escherichia coli K-12) (UniProt P02918); assay: Concentration required for 90% inhibition against 90 kDa penicillin-binding protein 1a binding using [14C]-Pen G as the radioligand.; procedure, shortened: as §5
T2 sequence (whole entry): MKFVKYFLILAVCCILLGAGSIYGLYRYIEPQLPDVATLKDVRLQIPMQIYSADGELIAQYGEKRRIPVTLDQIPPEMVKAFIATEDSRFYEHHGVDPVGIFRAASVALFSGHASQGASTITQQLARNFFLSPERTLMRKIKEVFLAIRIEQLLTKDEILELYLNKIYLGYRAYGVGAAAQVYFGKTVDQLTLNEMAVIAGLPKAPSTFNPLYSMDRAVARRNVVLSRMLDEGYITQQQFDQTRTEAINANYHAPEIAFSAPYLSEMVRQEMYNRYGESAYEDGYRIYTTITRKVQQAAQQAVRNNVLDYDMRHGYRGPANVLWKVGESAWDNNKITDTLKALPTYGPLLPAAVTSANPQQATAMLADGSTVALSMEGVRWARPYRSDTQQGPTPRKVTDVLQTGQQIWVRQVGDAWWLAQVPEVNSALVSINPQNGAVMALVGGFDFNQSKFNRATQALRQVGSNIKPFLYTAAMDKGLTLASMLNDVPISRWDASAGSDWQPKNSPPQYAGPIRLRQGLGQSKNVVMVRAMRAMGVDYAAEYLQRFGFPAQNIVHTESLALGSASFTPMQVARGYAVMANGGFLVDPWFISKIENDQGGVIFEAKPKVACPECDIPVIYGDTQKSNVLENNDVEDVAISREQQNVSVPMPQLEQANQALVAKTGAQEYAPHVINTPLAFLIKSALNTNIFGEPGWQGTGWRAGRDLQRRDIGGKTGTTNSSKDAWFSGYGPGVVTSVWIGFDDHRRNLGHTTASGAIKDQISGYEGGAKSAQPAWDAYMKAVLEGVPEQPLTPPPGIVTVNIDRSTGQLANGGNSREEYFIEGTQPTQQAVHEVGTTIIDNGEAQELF

[15] = molecular target: T3, Penicillin-binding protein 1B (Escherichia coli K-12) (UniProt P02919); assay: Concentration required for 90% inhibition against 90 kDa penicillin-binding protein 1b binding using [14C]-Pen G as the radioligand.; procedure, shortened: as §5
T3 sequence (whole entry): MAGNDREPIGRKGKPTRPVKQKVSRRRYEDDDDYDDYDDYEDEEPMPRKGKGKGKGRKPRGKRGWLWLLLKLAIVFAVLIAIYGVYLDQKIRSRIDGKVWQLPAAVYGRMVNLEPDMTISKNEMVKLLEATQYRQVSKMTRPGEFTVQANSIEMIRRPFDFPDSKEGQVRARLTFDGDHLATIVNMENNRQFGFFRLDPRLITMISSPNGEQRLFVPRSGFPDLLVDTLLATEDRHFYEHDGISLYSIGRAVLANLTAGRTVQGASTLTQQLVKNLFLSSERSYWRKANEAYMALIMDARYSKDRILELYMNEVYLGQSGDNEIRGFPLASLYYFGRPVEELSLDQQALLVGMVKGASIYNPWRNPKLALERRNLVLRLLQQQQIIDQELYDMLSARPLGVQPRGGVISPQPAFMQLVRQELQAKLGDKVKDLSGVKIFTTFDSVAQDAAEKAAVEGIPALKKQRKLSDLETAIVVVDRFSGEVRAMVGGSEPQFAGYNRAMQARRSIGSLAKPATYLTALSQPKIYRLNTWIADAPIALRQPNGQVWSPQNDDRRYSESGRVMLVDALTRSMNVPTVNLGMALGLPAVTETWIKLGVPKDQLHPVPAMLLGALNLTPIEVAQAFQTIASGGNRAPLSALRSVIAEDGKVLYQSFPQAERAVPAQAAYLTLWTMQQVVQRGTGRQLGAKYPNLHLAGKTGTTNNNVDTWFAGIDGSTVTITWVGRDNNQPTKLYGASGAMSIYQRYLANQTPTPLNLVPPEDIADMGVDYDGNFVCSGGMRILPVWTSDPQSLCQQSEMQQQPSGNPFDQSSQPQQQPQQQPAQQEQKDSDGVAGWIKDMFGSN

Pseudomonas aeruginosa [16] = assay: In vivo activity in murine against Pseudomonas aeruginosa 5712 infection after sc administration.; type: functional; settings: Pseudomonas aeruginosa, sc; read-out: ED50
Procedure, shortened: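 Mouse protection test in CD1 Swiss albino mice (18–20 g) infected intraperitoneally with 0.5 mL of diluted P. aeruginosa suspension. Mice received 1.0 mL subcutaneously at the neck base within 5 min of infection and a second treatment 3 h after infection. Doses ranged from 0.05 to 250 mg/kg, with six mice per group. ED50 was calculated by the Reed–Muench method.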

Serratia marcescens [17] = assay: In vivo activity in murine against Serratia marcescens SM infection after sc administration.; type: functional; procedure, shortened: as §4
Streptococcus pyogenes [18] = assay: In vivo activity in murine against Streptococcus pyogenes 4 infection after sc administration.; type: functional; procedure, shortened: as §4
Streptococcus pneumoniae [19] = assay: In vivo activity in murine against Streptococcus pneumoniae 6301 infection after sc administration.; type: functional; procedure, shortened: as §4

| SMILES | MIC (Citrobacter freundii) | MIC (Enterobacter cloacae [1]) | MIC (Escherichia coli [2]) | MIC (Klebsiella pneumoniae) | MIC (Pseudomonas aeruginosa [3]) | MIC (Staphylococcus aureus [4]) | MIC (Staphylococcus aureus [5]) | MIC (Serratia marcescens [6]) | MIC (Streptococcus pneumoniae [7]) | MIC (Streptococcus pyogenes [8]) | MIC (Enterobacter cloacae [9]) | MIC (Escherichia coli [11]) | Concentration (Escherichia coli [12]) | Concentration [13] | Concentration [14] | Concentration [15] | further results |
| --- | --- | --- | --- | --- | --- | --- | --- | --- | --- | --- | --- | --- | --- | --- | --- | --- | --- |
| CCn1cc(C(=O)O)c(=O)c2cc(F)c(N3CC[N+](C)(CC4=C(C(=O)[O-])N5C(=O)[C@@H](NC(=O)/C(=N\OC)c6csc(N)n6)[C@H]5SC4)CC3)cc21 | 4 µg/mL (≈ 5.49 µM) | 1 µg/mL (≈ 1.37 µM) | 0.5 µg/mL (≈ 0.686 µM) | 1 µg/mL (≈ 1.37 µM) | 64 µg/mL (≈ 87.8 µM) | 4 µg/mL (≈ 5.49 µM) | 2 µg/mL (≈ 2.74 µM) | 1 µg/mL (≈ 1.37 µM) | 0.063 µg/mL (≈ 0.0864 µM) | 0.125 µg/mL (≈ 0.172 µM) | 1 µg/mL (≈ 1.37 µM) | – | – | – | – | – | – |
| CO/N=C(\C(=O)N[C@@H]1C(=O)N2C(C(=O)O)=C(COC(C)=O)CS[C@H]12)c1csc(N)n1 [CEFOTAXIME] | 128 µg/mL (≈ 281 µM) | 0.125 µg/mL (≈ 0.274 µM) | 0.031 µg/mL (≈ 0.0681 µM) | 0.031 µg/mL (≈ 0.0681 µM) | 64 µg/mL (≈ 141 µM) | 128 µg/mL (≈ 281 µM) | 1 µg/mL (≈ 2.2 µM) | 0.25 µg/mL (≈ 0.549 µM) | 0.016 µg/mL (≈ 0.0351 µM) | < 0.008 µg/mL | 64 µg/mL (≈ 141 µM) | 0.06 µg/mL (≈ 0.132 µM) | 0.1 µg/mL | 100 µg/mL | 0.1 µg/mL | 0.5 µg/mL | ED50 (Escherichia coli [10]): 0.37 mg/kg; ED50 (Pseudomonas aeruginosa [16]): > 250 mg/kg; ED50 (Serratia marcescens [17]): > 50 mg/kg; ED50 (Streptococcus pyogenes [18]): 7 mg/kg; ED50 (Streptococcus pneumoniae [19]): 90 mg/kg |
| C[N+]1(CC2=C(C(=O)[O-])N3C(=O)[C@@H](NC(=O)COc4ccccc4)[C@H]3SC2)CCN(c2ccccc2)CC1 | > 128 µg/mL | 64 µg/mL (≈ 122 µM) | 32 µg/mL (≈ 61.2 µM) | 32 µg/mL (≈ 61.2 µM) | > 128 µg/mL | 128 µg/mL (≈ 245 µM) | 0.063 µg/mL (≈ 0.121 µM) | > 128 µg/mL | 0.125 µg/mL (≈ 0.239 µM) | 0.031 µg/mL (≈ 0.0593 µM) | > 128 µg/mL | – | – | – | – | – | – |
| CO/N=C(\C(=O)N[C@@H]1C(=O)N2C(C(=O)O)=C(COC(=O)c3cn(CCF)c4c(F)c(N5CCN(C)CC5)c(F)cc4c3=O)CS[C@H]12)c1csc(N)n1 | 0.25 µg/mL (≈ 0.327 µM) | 0.25 µg/mL (≈ 0.327 µM) | 0.063 µg/mL (≈ 0.0824 µM) | 0.125 µg/mL (≈ 0.163 µM) | 16 µg/mL (≈ 20.9 µM) | 1 µg/mL (≈ 1.31 µM) | 1 µg/mL (≈ 1.31 µM) | 0.125 µg/mL (≈ 0.163 µM) | < 0.008 µg/mL | < 0.008 µg/mL | 0.125 µg/mL (≈ 0.163 µM) | 0.12 µg/mL (≈ 0.157 µM) | 0.1 µg/mL | 100 µg/mL | 0.1 µg/mL | 2 µg/mL | – |

— ChEMBL document CHEMBL1125894, “Dual-action cephalosporins: cephalosporin 3'-quaternary ammonium quinolones” (1991)
